Source: ChEMBL document CHEMBL3785067, “Synthesis and evaluation of 4-hydroxyl aurone derivatives as multifunctional agents for the treatment of Alzheimer's disease” (Bioorg Med Chem, 2016)

What was measured:
[1] = molecular target: T1, Amine oxidase [flavin-containing] A (Homo sapiens, UniProt P21397); assay: Inhibition of human recombinant MAO-A using kynuramine as substrate after 30 mins by fluorescence spectrophotometry
T1 sequence (P21397 whole entry): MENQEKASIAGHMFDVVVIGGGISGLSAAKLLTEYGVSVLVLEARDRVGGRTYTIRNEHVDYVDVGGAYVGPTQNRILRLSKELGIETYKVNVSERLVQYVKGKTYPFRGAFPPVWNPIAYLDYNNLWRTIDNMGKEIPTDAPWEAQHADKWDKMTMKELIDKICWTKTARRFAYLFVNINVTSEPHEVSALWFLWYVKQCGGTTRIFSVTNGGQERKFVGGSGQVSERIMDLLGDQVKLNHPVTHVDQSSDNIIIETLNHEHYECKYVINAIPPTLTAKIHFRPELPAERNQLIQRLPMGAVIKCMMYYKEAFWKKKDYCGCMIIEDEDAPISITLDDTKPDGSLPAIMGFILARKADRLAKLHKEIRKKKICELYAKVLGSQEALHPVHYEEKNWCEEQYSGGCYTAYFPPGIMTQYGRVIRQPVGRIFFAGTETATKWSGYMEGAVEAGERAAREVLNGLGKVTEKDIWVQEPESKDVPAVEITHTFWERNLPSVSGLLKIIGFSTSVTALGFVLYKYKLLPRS

[2] = molecular target: T2, Amine oxidase [flavin-containing] B (Homo sapiens, UniProt P27338); assay: Inhibition of human recombinant MAO-B using kynuramine as substrate after 30 mins by fluorescence spectrophotometry
T2 sequence (P27338 whole entry): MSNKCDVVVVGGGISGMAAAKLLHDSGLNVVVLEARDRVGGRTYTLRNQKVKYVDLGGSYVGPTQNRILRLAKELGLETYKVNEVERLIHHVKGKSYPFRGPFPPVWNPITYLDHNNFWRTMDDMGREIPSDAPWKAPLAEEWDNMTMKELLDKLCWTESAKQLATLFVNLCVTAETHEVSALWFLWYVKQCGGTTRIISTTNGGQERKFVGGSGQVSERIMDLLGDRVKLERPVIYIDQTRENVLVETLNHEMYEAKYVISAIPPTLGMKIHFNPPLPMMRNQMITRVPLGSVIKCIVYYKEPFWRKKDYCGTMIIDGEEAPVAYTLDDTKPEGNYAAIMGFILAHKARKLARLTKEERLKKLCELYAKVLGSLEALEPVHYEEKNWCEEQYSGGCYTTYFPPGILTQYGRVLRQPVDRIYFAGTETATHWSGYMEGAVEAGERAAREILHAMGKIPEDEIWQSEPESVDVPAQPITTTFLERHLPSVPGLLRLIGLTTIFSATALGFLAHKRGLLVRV

Homo sapiens = species: Homo sapiens; assay: Selectivity ratio of IC50 for human recombinant MAO-A to IC50 for human recombinant MAO-B
[3] = Antioxidant activity assessed as AAPH free radical scavenging activity measured as trolox equivalent at 5 uM preincubated for 15 mins followed by AAPH addition measured every min for 90 mins by fluorescence assay; assay type: physicochemical; settings: 1.5 h
How it was run: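 ORAC-FL in 75 mM phosphate buffer pH 7.40. Sample plus fluorescein (150 nM final) pre-incubated 15 min at 37 °C, then AAPH added (12 mM final). Fluorescence read every minute for 90 min (ex 485/em 535 nm). Net AUC (blank-subtracted) converted to Trolox equivalents using a Trolox standard curve (1-8 µM). Samples tested at 1-10 µM, in duplicate, with at least three independent assays.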

[4] = Metal chelating activity assessed as compound-copper complex formation at 37.5 uM after 30 mins by UV-visual spectrometry; assay type: physicochemical; settings: 0.5 h
How it was run: (§1)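 UV absorption spectra (200-600 nm) recorded for compound alone or with CuCl2, ZnCl2, AlCl3 or FeSO4 after 30 min incubation at room temperature.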

[5] = Metal chelating activity assessed as compound-zinc complex formation at 37.5 uM after 30 mins by UV-visual spectrometry; assay type: physicochemical; settings: 0.5 h; how it was run: as §1
[6] = Metal chelating activity assessed as compound-aluminium complex formation at 37.5 uM after 30 mins by UV-visual spectrometry; assay type: physicochemical; settings: 0.5 h; how it was run: as §1
[7] = Metal chelating activity assessed as compound-iron complex formation at 37.5 uM after 30 mins by UV-visual spectrometry; assay type: physicochemical; settings: 0.5 h; how it was run: as §1
[8] = Permeability of the compound at 100 ug/ml after 18 hrs by PAMPA-BBB assay
[9] = molecular target: T3, Amyloid-beta precursor protein (Homo sapiens, UniProt P05067); assay: Inhibition of self-induced amyloid beta (1 to 42) (unknown origin) aggregation at 25 uM after 24 hrs by thioflavin-T fluorescence method
How it was run: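 HFIP-pretreated Aβ1-42 (25 µM final) incubated with compound (25 µM final) in 50 mM phosphate buffer pH 7.40 at 37 °C for 24 h. ThT (5 µM in 50 mM glycine-NaOH, pH 8.5) then added and fluorescence read at ex 446/em 490 nm. Background-subtracted inhibition = (1−IFi/IFc)×100. Run in triplicate.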

[10] = molecular target: T3, Amyloid-beta precursor protein; assay: Inhibition of Cu2+-induced amyloid beta (1 to 42) (unknown origin) aggregation at 25 uM after 24 hrs by thioflavin-T fluorescence method
How it was run: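 Aβ1-42 (25 µM final) mixed with Cu2+ (25 µM final) in HEPES (20 mM, pH 6.60, 150 mM NaCl), with or without compound (25 µM final), and incubated at 37 °C for 24 h. 5 µM ThT in glycine-NaOH pH 8.50 then added and fluorescence read at ex 446/em 490 nm. Percent inhibition calculated from background-subtracted signal. Run in triplicate.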

[11] = Metal chelating activity assessed as mole fraction of compound required to show 1:1 stoichiometry for Cu2+-compound complex at 37.5 uM after 30 mins by UV-visual spectrometry; assay type: physicochemical; settings: 0.5 h
How it was run: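 Molar-ratio titration of compound in methanol (37.5 µM final) with CuCl2 (3.75-150 µM final). UV spectra corrected by subtracting CuCl2 and compound at matching concentrations. Absorbance at 498 or 488 nm plotted against mole fraction; stoichiometry taken from the intersection of the fitted lines.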

[12] = molecular target: T1, Amine oxidase [flavin-containing] A; assay: Inhibition of human recombinant MAO-A at 10 uM using kynuramine as substrate after 30 mins by fluorescence spectrophotometry; settings: 0.5 h
How it was run: (§2)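 Recombinant human MAO-A or MAO-B (7.5 µg/mL) in 100 mM potassium phosphate with 20.2 mM KCl, pH 7.40. Kynuramine substrate at 45 µM (MAO-A) or 30 µM (MAO-B); DMSO below 4%. Incubated 37 °C for 30 min, stopped with 2N NaOH. 4-Hydroxyquinoline fluorescence read at ex 310/em 400 nm against a calibration curve. Single-concentration screen at 10 µM, in triplicate.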

[13] = molecular target: T2, Amine oxidase [flavin-containing] B; assay: Inhibition of human recombinant MAO-B at 10 uM using kynuramine as substrate after 30 mins by fluorescence spectrophotometry; settings: 0.5 h; how it was run: as §2
[14] = molecular target: T3, Amyloid-beta precursor protein; assay: Displacement of [125I]-2-[(4-Aminophenyl)methylene]-5-iodo-3(2H)-benzofuranone from amyloid beta (1 to 42) (unknown origin) after 3 hrs by gamma counting method

T3 sequence (P05067 whole entry): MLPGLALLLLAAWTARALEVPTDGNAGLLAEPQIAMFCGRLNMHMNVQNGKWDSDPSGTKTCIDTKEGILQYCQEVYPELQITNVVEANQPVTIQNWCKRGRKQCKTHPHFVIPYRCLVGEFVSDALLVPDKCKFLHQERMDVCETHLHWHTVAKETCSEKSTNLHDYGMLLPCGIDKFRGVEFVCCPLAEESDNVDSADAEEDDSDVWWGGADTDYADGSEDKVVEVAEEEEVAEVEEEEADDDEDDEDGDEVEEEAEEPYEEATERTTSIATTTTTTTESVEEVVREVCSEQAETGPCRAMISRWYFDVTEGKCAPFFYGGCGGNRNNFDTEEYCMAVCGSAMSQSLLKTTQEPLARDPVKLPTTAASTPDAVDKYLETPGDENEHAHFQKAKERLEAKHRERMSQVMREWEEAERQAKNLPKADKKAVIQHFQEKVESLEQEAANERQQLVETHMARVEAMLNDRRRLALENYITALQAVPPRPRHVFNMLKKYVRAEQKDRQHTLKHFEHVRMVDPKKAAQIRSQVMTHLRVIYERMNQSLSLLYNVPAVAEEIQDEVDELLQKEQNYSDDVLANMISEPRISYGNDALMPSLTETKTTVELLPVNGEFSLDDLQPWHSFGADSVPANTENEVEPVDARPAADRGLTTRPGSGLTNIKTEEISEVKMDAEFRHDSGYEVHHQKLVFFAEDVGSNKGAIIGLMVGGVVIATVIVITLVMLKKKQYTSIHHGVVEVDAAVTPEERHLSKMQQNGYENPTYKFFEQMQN

SMILES	IC50 [1] [nM]	IC50 [2] [nM]	Ratio IC50 (Homo sapiens)	Activity [3] [equiv]	Activity [4]	Activity [5]	Activity [6]	Activity [7]	Papp at 18 h, 100 ug/ml [8] [×10⁻⁶ cm/s]	inhibition [9] [%]	inhibition [10] [%]	Activity [11] [molar ratio]	inhibition at 10 µM [12] [%]	inhibition at 10 µM [13] [%]	Ki [14] [nM]
O=C1/C(=C/c2ccc(N3CCCCC3)cc2)Oc2cc(O)cc(O)c21	271	393	0.69	1.9	Active	Active	Active	Not Active	6.68	99.2	84	0.95	–	–	–
CN1CCN(c2ccc(/C=C3\Oc4cc(O)cc(O)c4C3=O)cc2)CC1	–	10800	> 0.926	2.5	–	–	–	–	–	77.7	52	–	15.8	–	–
O=C1c2c(O)cc(O)cc2OC1Cc1ccc(N2CCOCC2)cc1 (stereo not drawn)	–	–	–	3.56	–	–	–	–	–	38	20.9	–	13.9	8.7	–
O=C1/C(=C/c2ccc(N3CCOCC3)cc2)Oc2cc(O)cc(O)c21	1080	340	3.18	2.5	–	–	–	–	–	80.7	50.1	–	–	–	–
CN(C)c1ccc(CC2Oc3cc(O)cc(O)c3C2=O)cc1 (stereo not drawn)	–	–	–	3.07	–	–	–	–	–	42.7	40.5	–	23.5	27.2	–
CCN(CC)c1ccc(/C=C2\Oc3cc(O)cc(O)c3C2=O)cc1	115	334	0.344	2.04	–	–	–	–	–	91.7	88.9	–	–	–	–
CN(C)c1ccccc1/C=C1\Oc2cc(O)cc(O)c2C1=O	–	–	–	2.91	–	–	–	–	–	98.2	90.1	–	13.5	0.88	–
COc1cc(O)c2c(c1)O/C(=C\c1ccc(N3CCCCC3)cc1)C2=O	–	226	> 44.2	1	Active	Active	Active	Not Active	7.24	40.3	46	1.11	18.3	–	–
O=C1/C(=C/c2ccc(N3CCCC3)cc2)Oc2cc(O)cc(O)c21	457	391	1.17	1.56	–	–	–	–	–	99.8	84.8	–	–	–	–
COc1cc(O)c2c(c1)O/C(=C\c1ccc(N3CCOCC3)cc1)C2=O	–	1500	> 6.67	1.66	–	–	–	–	–	44.1	47.5	–	18.4	–	–

More lines, now with the values ahead:

IC50 [1] [nM]	IC50 [2] [nM]	Ratio IC50 (Homo sapiens)	Activity [3] [equiv]	Activity [4]	Activity [5]	Activity [6]	Activity [7]	Papp at 18 h, 100 ug/ml [8] [×10⁻⁶ cm/s]	inhibition [9] [%]	inhibition [10] [%]	Activity [11] [molar ratio]	inhibition at 10 µM [12] [%]	inhibition at 10 µM [13] [%]	Ki [14] [nM]	SMILES
–	–	–	2.43	–	–	–	–	–	22.3	71.6	–	16.8	13.5	–	CN(C)c1ccc(/C=C2\Oc3cc(N(C)C)cc(O)c3C2=O)cc1
27.9	808	0.035	1.97	–	–	–	–	–	95.3	86.6	–	–	–	–	CCN(C)c1ccc(/C=C2\Oc3cc(O)cc(O)c3C2=O)cc1
–	703	> 14.2	1.62	–	–	–	–	–	53.7	75.7	–	20.7	–	–	COc1cc(O)c2c(c1)O/C(=C\c1ccc(N(C)C)cc1)C2=O
233	5940	0.039	2.9	–	–	–	–	–	97.4	61.4	–	–	–	–	CN(C)c1ccc(/C=C2\Oc3cc(O)cc(O)c3C2=O)cc1
–	–	–	–	–	–	–	–	–	–	–	–	–	–	6.82	CN(C)c1ccc(/C=C2\Oc3ccc([125I])cc3C2=O)cc1
